Assay results: ChEMBL document CHEMBL2203253, “An ecofriendly synthesis and DNA binding interaction study of some pyrazolo [1,5-a]pyrimidines derivatives” (Bioorg Med Chem Lett, 2012)
Active and inactive are the calls of the source. The rule behind the calls is not given here.

Columns and labels:
Type in all cases: nucleic-acid assay
Details in all cases: Bos taurus
[1] = system: Nucleic Acid; assay: Binding affinity to calf thymus DNA assessed as intrinsic binding constant by UV-visible absorption spectroscopy
In short: (§1)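 CT-DNA checked for purity by A260/A280; concentration per nucleotide from extinction coefficient at 260 nm (6600 M-1 cm-1). Compound held constant at 30 μM in 50% DMSO/phosphate buffer, pH 7.2 (5 mM in one passage, 0.2 M in another). DNA titrated from 0 to 100 μM, spectra recorded after each addition once equilibrated.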

[2] = system: Nucleic Acid; assay: Binding affinity to calf thymus DNA assessed as bathochromic shift at 30 uM by UV-visible absorption spectroscopy; in short: as §1
[3] = system: Nucleic Acid; assay: Binding affinity to calf thymus DNA assessed as hypochromicity at 30 uM by UV-visible absorption spectroscopy; in short: as §1
[4] = system: Nucleic Acid; assay: Binding affinity to calf thymus DNA assessed as increase in viscosity of short, rod-like DNA at compound to DNA ratio of 0.2 to 1.4 by viscometer
In short: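 Viscometer titration of CT-DNA solution (496.2 μmol/L) in phosphate buffer pH 7.2 with increasing compound concentrations. Flow time measured at 25 °C in an Ostwald viscometer, with the same method for each compound.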

[5] = system: Nucleic Acid; assay: Binding affinity to calf thymus DNA assessed as melting temperature at 5 to 10 uM by thermal denaturation analysis
In short: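 Thermal melting of CT-DNA (50 μM) in phosphate buffer pH 7.2, with and without compound (5–10 μM). Absorbance at 260 nm followed across temperatures. Tm taken as the point of 50% strand separation, with curve width from the 10–90% absorbance rise.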

Row | SMILES | Kb [1] | Activity [2] | Activity [3] | Activity [4] | Tm [5]
1 | CCCCc1nc(Cl)c([C@@H]2[C@H]3C(C)=NN(c4ccccc4)C3=Nc3c(/N=N/c4ccc(Cl)cc4)c(N)nn32)[nH]1 | 5.7 ×10⁵ /M | Active | Active | Active | 82 °C
2 | CCCCc1nc(Cl)c(/C=C2/C(=O)N(c3ccccc3)N=C2C)[nH]1 | 5.21 ×10⁵ /M | Active | Active | Active | 80 °C
